We go through seven molecules from PMC5267326 (Chemical Science, 2015).

Data set [1] relates to FGF2 binding to cell surface heparan sulfate (wild-type CHO cells). Put plainly: Inhibition of FGF2 binding to cell surface HS on wild-type CHO cells. The conditions noted are these: for IC50: read-out: IC50 against FGF2 binding, biotinylated FGF2 2.5 nM, on ice, mean ± SD of n = 3–4; for inhibition of FGF2 binding (in words): up to 100 μM. The method in brief: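 Wild-type CHO cells grown to confluence in F12/10% FBS, lifted enzyme-free and washed in PBS. Pre-incubated with test compound in PBS/0.1% BSA for 10 min on ice. Biotinylated FGF2 (2.5 nM) added for 30 min on ice. After washing, detected with streptavidin-PE-Cy5 or streptavidin-Cy5 by flow cytometry as geometric mean fluorescence. Expressed as % of binding without compound and plotted against concentration.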

For data set [2] the following is noted: cited from earlier work.
Data set [3] is described as follows: In vivo neutralization of fondaparinux in mice. The conditions noted are these: fondaparinux 0.5 mg kg^–1 s.c., 16 mg kg^–1 i.v. The method in brief: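 Wild-type mice (8 weeks, ~20–30 g), n = 3 per group. Baseline tail bleed 30 min before dosing. Fondaparinux 0.5 mg kg−1 in PBS given s.c. After 10 min, tail-vein i.v. dosing of test compound (16 mg kg−1, DMSO–water), DMSO–H2O vehicle or protamine (16 mg kg−1, PBS). Blood drawn 5 min later into 3.2% citrate. Plasma anti-FXa colorimetric assay (405 nm) read against a calibration curve. Means ± SD.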

Data set [4] concerns soluble RAGE (sRAGE) binding to cell surface HS. Put plainly: Inhibition of sRAGE binding to cell surface HS on CHO cells. The conditions noted are these: for sRAGE binding inhibition at 10 μM (in words): 10 μM compound, cell surface HS. The method in brief: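 CHO cells lifted enzyme-free and washed in PBS. Test compound at 10 μM pre-incubated in PBS/0.1% BSA for 10 min on ice. Biotinylated sRAGE (2 μg mL−1) added for 1 h on ice. After washing, bound protein detected with streptavidin-PE-Cy5 or streptavidin-Cy5 by flow cytometry as geometric mean fluorescence. Reported relative to no-compound binding, means ± SD.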

For `Cc1cc(N)c2cc(NC(=S)Nc3ccc4nc(C)cc(N)c4c3)ccc2n1` [Thio surfen (4), N,N′-bis-(4-amino-2-methyl-6-quinolyl)-thiourea], the IC50 in data set [1] was determined as 8 ± 0.2 µM. As for `Nc1ccnc2ccccc12` [4-aminoquinoline], the “pKa of the protonated form” value in data set [2] is approximately 8.5. As for protamine, the “neutralizing fondaparinux in vivo (in words)” value in data set [3] is on record as “ineffective”. In the case of `Cc1cc(N)c2cc(NC(N)=O)ccc2n1` [Hemisurfen (2), 4-Amino-2-methyl-6-quinolyl-urea], in data set [1], the half-inhibitory concentration (IC50) was more than 100 µM and the “inhibition of FGF2 binding (in words)” value is listed as “did not inhibit”. The “sRAGE binding inhibition at 10 μM (in words)” value (“sRAGE binding inhibition” for short) in data set [4] is “no inhibitory activity”. Turning to `CC(=O)Nc1ccc2nc(C)cc(N)c2c1` [Acetyl-hemisurfen (3), 6-acetamido-4-aminoquinaldine], in data set [1], the concentration for half-maximal inhibition (IC50) was more than 100 µM and the “inhibition of FGF2 binding (in words)” value was “did not inhibit”. Besides, the “sRAGE binding inhibition” value in data set [4] is “no inhibitory activity”. Besides, the half-inhibitory concentration (IC50) in data set [4] (read-out: IC50 inhibition of sRAGE binding to HS, CHO cells, biotinylated sRAGE 2 μg mL^–1) is more than 100 µM. As for `COc1cc(C)nc2ccc(NC(=O)Nc3ccc4nc(C)cc(OC)c4c3)cc12` [Methoxy surfen (5), 1,3-bis(4-methoxy-2-methyl-quinolin-6-yl)urea], the IC50 in data set [1] was more than 100 µM.

Consider `Cc1ccc2cc(NC(=O)Nc3ccc4nc(C)ccc4c3)ccc2n1` [Deaminated surfen (6), 1,3-Bis(2-methylquinolin-6-yl)urea], for which the half-inhibitory concentration (IC50) in data set [1] was more than 100 µM. In addition, the “sRAGE binding inhibition” value in data set [4] is recorded as “no inhibitory activity”.

Broadly, the IC50 is the point on the concentration scale where inhibition reaches its midpoint.
